From ChEMBL document CHEMBL2057101, “Fluorocyclines. 2. Optimization of the C-9 side-chain for antibacterial activity and oral efficacy” (J Med Chem, 2012)
Values after ≈ are worked out from the molar mass of the structure shown.

Legend:
[1] = tested on: Escherichia coli; experiment: Antibacterial activity against Escherichia coli ATCC 25922 isolate 107; type: functional
Summary of the method: (§1)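 MIC by broth microdilution in liquid medium per CLSI, in cation-adjusted Mueller Hinton broth made fresh and held at 4 °C before testing. Horse blood (defibrinated) added to the medium where appropriate. Runs were accepted only when the comparator antibiotics and ATCC QC strains fell within their recommended ranges.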

[2] = tested on: Staphylococcus aureus; experiment: Antibacterial activity against Staphylococcus aureus ATCC 13709 infected in CD-1 mouse assessed as increase in survival at 3 mg/kg, iv administered as single dose 1 hr post infection measured after 48 hrs post infection; type: functional
Summary of the method: (§2)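 Mouse septicemia screen: S. aureus grown to log phase, diluted in 5% mucin to give 90% mortality within 48 h, inoculum 1.98 × 10⁶ CFU/mouse, 0.5 mL intraperitoneal into female CD-1 mice (18−20 g). Six mice per group. Single 30 mg/kg oral gavage or 3 mg/kg IV dose 1 h post infection. Infection controls received sterile water vehicle. Survival recorded at 48 h.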

[3] = tested on: Staphylococcus aureus; experiment: Antibacterial activity against tetracycline-resistant Staphylococcus aureus isolate SA158 expressing TetK gene; type: functional
[4] = tested on: Streptococcus pneumoniae; experiment: Antibacterial activity against tetracycline-resistant Streptococcus pneumoniae isolate 160 expressing tetM gene; type: functional
[5] = tested on: Staphylococcus aureus; experiment: Antibacterial activity against tetracycline-susceptible Staphylococcus aureus ATCC 13709 Smith isolate SA100; type: functional
Summary of the method: (§3)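 Broth microdilution MIC following CLSI methods in cation-adjusted Mueller Hinton broth, prepared fresh and held at 4 °C before testing. Defibrinated horse blood added to the medium where appropriate. Runs accepted when quality control ranges for comparator antibiotics and ATCC QC strains were met.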

[6] = tested on: Escherichia coli; experiment: Antibacterial activity against Escherichia coli isolate EC155 expressing tetA gene; type: functional; summary of the method: as §1
[7] = tested on: Staphylococcus aureus; experiment: Antibacterial activity against tetracycline-resistant Staphylococcus aureus isolate SA161 expressing TetM gene; type: functional; summary of the method: as §3
[8] = tested on: Streptococcus pneumoniae; experiment: Antibacterial activity against Streptococcus pneumoniae ATCC 49619 isolate 106; type: functional; summary of the method: as §1
[9] = tested on: Staphylococcus aureus; experiment: Antibacterial activity against Staphylococcus aureus ATCC 13709 infected in CD-1 mouse assessed as increase in survival at 30 mg/kg, po administered as single dose 1 hr post infection measured after 48 hrs post infection; type: functional; summary of the method: as §2
[10] = tested on: Klebsiella pneumoniae; experiment: Antibacterial activity against Klebsiella pneumoniae ATCC 13883; type: functional; summary of the method: as §1
[11] = tested on: Staphylococcus aureus; experiment: Antibacterial activity against Staphylococcus aureus ATCC 13709 infected in po dosed CD-1 mouse assessed as increase in survival administered as single dose 1 hr post infection measured after 48 hrs post infection; type: functional; conditions: ATCC 13709, po, read-out: PD50
[12] = tested on: Moraxella catarrhalis; experiment: Antibacterial activity against Moraxella catarrhalis; type: functional; summary of the method: as §1
[13] = tested on: Staphylococcus aureus; experiment: Antibacterial activity against methicillin-resistant Staphylococcus aureus VL-137; type: functional; summary of the method: as §3
[14] = tested on: Haemophilus influenzae; experiment: Antibacterial activity against Haemophilus influenzae 551; type: functional; summary of the method: as §1
[15] = tested on: Acinetobacter baumannii; experiment: Antibacterial activity against Acinetobacter baumannii; type: functional; summary of the method: as §1
[16] = Oral bioavailability in rat; type: ADME, organism-based; conditions: in vivo
[17] = tested on: Streptococcus pyogenes; experiment: Antibacterial activity against Streptococcus pyogenes; type: functional; summary of the method: as §1
[18] = tested on: Streptococcus pneumoniae; experiment: Antibacterial activity against Streptococcus pneumoniae SPN160; type: functional; summary of the method: as §3

SMILES	MIC [1] [µg/mL]	survival at 3 mg/kg [2] [%]	MIC [3] [µg/mL]	MIC [4] [µg/mL]	MIC [5] [µg/mL]	MIC [6] [µg/mL]	MIC [7] [µg/mL]	MIC [8] [µg/mL]	survival at 30 mg/kg [9] [%]	MIC [10] [µg/mL]	ED50 [11] [mg/kg]	other results
CCN1CCC[C@H]1C(=O)Nc1cc(F)c2c(c1O)C(=O)C1=C(O)[C@]3(O)C(=O)C(C(N)=O)=C(O)[C@@H](N(C)C)[C@@H]3C[C@@H]1C2	0.13 (≈ 0.227 µM)	67	0.031 (≈ 0.0541 µM)	≤ 0.016	0.031 (≈ 0.0541 µM)	4 (≈ 6.99 µM)	0.13 (≈ 0.227 µM)	≤ 0.016	40			
CN(C)[C@@H]1C(O)=C(C(N)=O)C(=O)[C@@]2(O)C(O)=C3C(=O)c4c(O)c(NC(=O)[C@@H]5C[C@H](F)CN5C)cc(F)c4C[C@H]3C[C@@H]12	2 (≈ 3.47 µM)	83	0.063 (≈ 0.109 µM)	0.016 (≈ 0.0278 µM)	0.13 (≈ 0.225 µM)	> 32	0.5 (≈ 0.867 µM)	0.016 (≈ 0.0278 µM)	33	16 (≈ 27.8 µM)		
CN(C)[C@@H]1C(O)=C(C(N)=O)C(=O)[C@@]2(O)C(O)=C3C(=O)c4c(O)c(NC(=O)c5ccccn5)cc(F)c4C[C@H]3C[C@@H]12	> 32	0	0.13 (≈ 0.235 µM)	8 (≈ 14.5 µM)	0.13 (≈ 0.235 µM)	> 32	0.13 (≈ 0.235 µM)	4 (≈ 7.24 µM)	0	> 32	> 30	
CN(C)[C@@H]1C(O)=C(C(N)=O)C(=O)[C@@]2(O)C(O)=C3C(=O)c4c(O)c(NC(=O)c5nccs5)cc(F)c4C[C@H]3C[C@@H]12	> 32	17	0.063 (≈ 0.113 µM)	4 (≈ 7.16 µM)	0.063 (≈ 0.113 µM)	> 32	0.13 (≈ 0.233 µM)	2 (≈ 3.58 µM)	0	> 32		
CN(C)[C@@H]1C(O)=C(C(N)=O)C(=O)[C@@]2(O)C(O)=C3C(=O)c4c(O)c(NC(=O)[C@@H]5CCN5C)cc(F)c4C[C@H]3C[C@@H]12	0.016 (≈ 0.0294 µM)	100	0.016 (≈ 0.0294 µM)	0.016 (≈ 0.0294 µM)	0.016 (≈ 0.0294 µM)	1 (≈ 1.84 µM)	0.016 (≈ 0.0294 µM)	0.016 (≈ 0.0294 µM)	83	0.063 (≈ 0.116 µM)	14.3	MIC [12]: 0.016 µg/mL (≈ 0.0294 µM); MIC50 [12]: 0.016 µg/mL (≈ 0.0294 µM); MIC90 [12]: 0.016 µg/mL (≈ 0.0294 µM); MIC50 [13]: 0.031 µg/mL (≈ 0.0569 µM); MIC90 [13]: 1 µg/mL (≈ 1.84 µM); MIC50 [14]: 0.063 µg/mL (≈ 0.116 µM); MIC90 [14]: 0.25 µg/mL (≈ 0.459 µM); MIC50 [15]: 0.13 µg/mL (≈ 0.239 µM); MIC90 [15]: 1 µg/mL (≈ 1.84 µM); bioavailability [16]: 4.6%; MIC [17]: 0.016 µg/mL (≈ 0.0294 µM); MIC50 [17]: 0.016 µg/mL (≈ 0.0294 µM); MIC90 [17]: 0.016 µg/mL (≈ 0.0294 µM); MIC [18]: 0.016 µg/mL (≈ 0.0294 µM); MIC50 [18]: 0.016 µg/mL (≈ 0.0294 µM); MIC90 [18]: 0.016 µg/mL (≈ 0.0294 µM)
CN(C)[C@@H]1C(O)=C(C(N)=O)C(=O)[C@@]2(O)C(O)=C3C(=O)c4c(O)c(NS(C)(=O)=O)cc(F)c4C[C@H]3C[C@@H]12	0.25 (≈ 0.476 µM)	100	4 (≈ 7.61 µM)	0.016 (≈ 0.0304 µM)	0.13 (≈ 0.247 µM)	> 32	0.25 (≈ 0.476 µM)	0.016 (≈ 0.0304 µM)	50	2 (≈ 3.81 µM)	> 30	
CNC(=O)Nc1cc(F)c2c(c1O)C(=O)C1=C(O)[C@]3(O)C(=O)C(C(N)=O)=C(O)[C@@H](N(C)C)[C@@H]3C[C@@H]1C2	1 (≈ 1.98 µM)	83	16 (≈ 31.7 µM)	0.5 (≈ 0.991 µM)	0.25 (≈ 0.496 µM)	> 32	2 (≈ 3.96 µM)	0.031 (≈ 0.0615 µM)	33	4 (≈ 7.93 µM)	> 30	
CCCNc1cc(F)c2c(c1O)C(=O)C1=C(O)[C@]3(O)C(=O)C(C(N)=O)=C(O)[C@@H](N(C)C)[C@@H]3C[C@@H]1C2	32 (≈ 65.4 µM)		0.5 (≈ 1.02 µM)	4 (≈ 8.17 µM)	0.5 (≈ 1.02 µM)	> 32	0.5 (≈ 1.02 µM)	1 (≈ 2.04 µM)		> 32		
CC(C)CCNc1cc(F)c2c(c1O)C(=O)C1=C(O)[C@]3(O)C(=O)C(C(N)=O)=C(O)[C@@H](N(C)C)[C@@H]3C[C@@H]1C2	> 32	17	0.13 (≈ 0.251 µM)	4 (≈ 7.73 µM)	0.25 (≈ 0.483 µM)	> 32	0.5 (≈ 0.966 µM)	2 (≈ 3.86 µM)	33	> 32	> 60	
CN(C)[C@@H]1C(O)=C(C(N)=O)C(=O)[C@@]2(O)C(O)=C3C(=O)c4c(O)c(NCC(C)(C)C)cc(F)c4C[C@H]3C[C@@H]12	> 32		0.25 (≈ 0.483 µM)	16 (≈ 30.9 µM)	0.25 (≈ 0.483 µM)	> 32	2 (≈ 3.86 µM)	4 (≈ 7.73 µM)		> 32		
CN(C)[C@@H]1C(O)=C(C(N)=O)C(=O)[C@@]2(O)C(O)=C3C(=O)c4c(O)c(CNCC(C)(C)C)cc(F)c4C[C@H]3C[C@@H]12	4 (≈ 7.52 µM)		2 (≈ 3.76 µM)	0.25 (≈ 0.47 µM)	2 (≈ 3.76 µM)	16 (≈ 30.1 µM)	4 (≈ 7.52 µM)	0.25 (≈ 0.47 µM)		8 (≈ 15 µM)		
CN(C)[C@@H]1C(O)=C(C(N)=O)C(=O)[C@@]2(O)C(O)=C3C(=O)c4c(O)c(CNC(=O)CNC(C)(C)C)cc(F)c4C[C@H]3C[C@@H]12	32 (≈ 55.7 µM)		16 (≈ 27.8 µM)	4 (≈ 6.96 µM)	16 (≈ 27.8 µM)	> 32	> 32	0.5 (≈ 0.87 µM)		> 32		
CN(C)[C@@H]1C(O)=C(C(N)=O)C(=O)[C@@]2(O)C(O)=C3C(=O)c4c(O)c(NC(=O)[C@@H]5CCCN5)cc(F)c4C[C@H]3C[C@@H]12	1 (≈ 1.84 µM)	100	0.5 (≈ 0.918 µM)	0.016 (≈ 0.0294 µM)	0.25 (≈ 0.459 µM)	16 (≈ 29.4 µM)	0.5 (≈ 0.918 µM)	0.016 (≈ 0.0294 µM)	0	1 (≈ 1.84 µM)		
CN(C)[C@@H]1C(O)=C(C(N)=O)C(=O)[C@@]2(O)C(O)=C3C(=O)c4c(O)c(NC(=O)CN5CCCC5)cc(F)c4C[C@H]3C[C@@H]12 [ERAVACYCLINE]	0.016 (≈ 0.0286 µM)		0.016 (≈ 0.0286 µM)	0.016 (≈ 0.0286 µM)	0.016 (≈ 0.0286 µM)	1 (≈ 1.79 µM)	0.016 (≈ 0.0286 µM)	0.016 (≈ 0.0286 µM)		0.125 (≈ 0.224 µM)		
C[C@H]1COc2c(N3CCN(C)CC3)c(F)cc3c(=O)c(C(=O)O)cn1c23.C[C@H]1COc2c(N3CCN(C)CC3)c(F)cc3c(=O)c(C(=O)O)cn1c23.O [LEVOFLOXACIN]												MIC50 [12]: 0.031 µg/mL; MIC90 [12]: 0.063 µg/mL; MIC50 [13]: 16 µg/mL; MIC90 [13]: > 32 µg/mL; MIC [14]: 0.016 µg/mL; MIC50 [14]: 0.016 µg/mL; MIC90 [14]: 0.031 µg/mL; MIC50 [15]: 4 µg/mL; MIC90 [15]: 32 µg/mL; MIC50 [17]: 0.5 µg/mL; MIC90 [17]: 2 µg/mL; MIC50 [18]: 1 µg/mL; MIC90 [18]: 1 µg/mL
